Data taken from PMC10925177 (bioRxiv, 2024).

Assays:
GLP [1] = target: T1, GLP (Homo sapiens, UniProt Q9H9B1); assay: Western blot of GLP protein levels in cancer cells; format: cell-based
T1 sequence (Q9H9B1 1-1298): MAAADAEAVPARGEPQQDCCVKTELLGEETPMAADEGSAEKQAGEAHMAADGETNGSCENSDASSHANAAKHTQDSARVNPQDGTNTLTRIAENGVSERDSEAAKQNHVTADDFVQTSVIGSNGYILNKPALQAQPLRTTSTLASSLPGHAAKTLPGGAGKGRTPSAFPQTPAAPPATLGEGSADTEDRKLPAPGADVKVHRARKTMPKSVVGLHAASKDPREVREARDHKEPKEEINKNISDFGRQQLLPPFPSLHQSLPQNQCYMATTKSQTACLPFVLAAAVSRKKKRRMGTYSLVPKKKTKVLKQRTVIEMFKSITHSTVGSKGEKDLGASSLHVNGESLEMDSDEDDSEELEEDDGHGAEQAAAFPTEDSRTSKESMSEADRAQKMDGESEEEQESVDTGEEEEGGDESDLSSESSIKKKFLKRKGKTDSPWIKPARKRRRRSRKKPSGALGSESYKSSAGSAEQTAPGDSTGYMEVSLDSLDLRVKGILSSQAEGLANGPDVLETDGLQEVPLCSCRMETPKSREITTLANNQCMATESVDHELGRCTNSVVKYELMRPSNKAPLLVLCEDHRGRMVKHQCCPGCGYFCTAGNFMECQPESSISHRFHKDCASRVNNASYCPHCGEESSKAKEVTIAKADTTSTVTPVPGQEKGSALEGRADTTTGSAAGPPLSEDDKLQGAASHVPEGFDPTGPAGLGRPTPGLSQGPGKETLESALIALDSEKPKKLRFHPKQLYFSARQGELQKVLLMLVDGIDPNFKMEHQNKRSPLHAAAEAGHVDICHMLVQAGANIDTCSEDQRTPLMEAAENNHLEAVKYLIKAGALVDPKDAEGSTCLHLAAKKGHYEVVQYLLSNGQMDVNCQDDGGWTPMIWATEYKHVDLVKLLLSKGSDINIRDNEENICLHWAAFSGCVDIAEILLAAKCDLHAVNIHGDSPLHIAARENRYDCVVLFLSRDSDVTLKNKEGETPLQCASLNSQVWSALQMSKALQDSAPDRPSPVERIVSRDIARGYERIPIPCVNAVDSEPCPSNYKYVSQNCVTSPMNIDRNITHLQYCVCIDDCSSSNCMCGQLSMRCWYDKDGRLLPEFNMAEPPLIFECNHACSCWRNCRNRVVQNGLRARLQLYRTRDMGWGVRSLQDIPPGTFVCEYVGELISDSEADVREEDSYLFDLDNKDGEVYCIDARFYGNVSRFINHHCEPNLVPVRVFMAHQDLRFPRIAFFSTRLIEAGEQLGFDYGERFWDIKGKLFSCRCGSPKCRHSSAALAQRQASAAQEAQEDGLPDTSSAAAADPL
Procedure, shortened: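 Cells (22Rv1, K562, H1299) were treated for 24 h at the indicated concentrations; 22Rv1 time courses were run at 3 μM. Cells were lysed in RIPA with protease inhibitors, and 10–30 μg of protein was resolved by SDS-PAGE and transferred to PVDF. Blots were probed overnight at 4 °C, with vinculin/β-actin as loading controls. Band intensity was normalised to DMSO, with n = 2 independent experiments (mean ± SD).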

GLP [2] = target: T1, GLP; assay: GLP radioactive methyltransferase assay; format: biochemical; settings: indicated concentrations, duplicate (Figure 4C)
Procedure, shortened: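 Enzyme activity was measured with a radioisotope-based MT HotSpot methyltransferase assay run by a contract laboratory. Test compounds were run at the indicated concentrations, in duplicate. Data are mean ± SD of the two duplicate experiments.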

SET7/9 = target: T2, SET7/9 (Homo sapiens, UniProt Q8WTS6); assay: Radioactive methyltransferase assay, SET7/9; format: biochemical; settings: 10 μM compound
T2 sequence (Q8WTS6 1-366): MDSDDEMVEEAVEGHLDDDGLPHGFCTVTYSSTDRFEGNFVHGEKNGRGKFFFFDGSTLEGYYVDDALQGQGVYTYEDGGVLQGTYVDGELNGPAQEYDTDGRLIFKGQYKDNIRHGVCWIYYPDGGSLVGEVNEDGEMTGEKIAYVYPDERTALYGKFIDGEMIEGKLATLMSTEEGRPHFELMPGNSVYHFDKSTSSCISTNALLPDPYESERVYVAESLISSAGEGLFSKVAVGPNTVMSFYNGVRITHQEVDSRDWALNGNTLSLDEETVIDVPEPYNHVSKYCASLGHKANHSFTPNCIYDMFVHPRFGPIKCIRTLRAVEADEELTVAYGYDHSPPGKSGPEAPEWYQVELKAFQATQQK
Procedure, shortened: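 The selectivity screen covered 21 protein methyltransferases in radioisotope-based MT HotSpot methyltransferase assays run by a contract laboratory. Test compound was at 10 μM. Each assay was run in duplicate and reported as mean ± SD of the two replicates.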

Compound: COc1cc2c(NC3CCN(CCCC(=O)NCCCCCCCCCCCC(=O)N[C@H](C(=O)N4C[C@H](O)C[C@H]4C(=O)NCc4ccc(-c5scnc5C)cc4)C(C)(C)C)CC3)nc(N3CCC(F)(F)CC3)nc2cc1OCCCN1CCCC1 [Compound 10, (2S,4R)-1-((S)-2-(12-(4-(4-((2-(4,4-difluoropiperidin-1-yl)-6-methoxy-7-(3-(pyrrolidin-1-yl)propoxy)quinazolin-4-yl)amino)piperidin-1-yl)butanamido)dodecanamido)-3,3-dimethylbutanoyl)-4-hydroxy-N-(4-(4-methylthiazol-5-yl)benzyl)pyrrolidine-2-carboxamide]
- GLP degradation, in words (GLP [1]; 22Rv1 cells, 1 μM, 24 h, WB (Figure 3A)): potently induced degradation
- duration of GLP degradation effect (GLP [1]; 22Rv1 cells, 3 μM): up to 48 h
- time at which GLP degradation was first observed (GLP [1]; 22Rv1 cells, 3 μM): 4 h
- time to complete GLP degradation (GLP [1]; 22Rv1 cells, 3 μM): around 24 h
- GLP degradation, in words (GLP [1]; H1299 cells, 3 μM, 24 h, WB): degraded
- GLP degradation, in words (GLP [1]; K562 cells, 3 μM, 24 h, WB): induced G9a and GLP degradation
- DC50 (GLP [1]; read-out: half-maximal degradation concentration (DC50) for GLP, 22Rv1 cells, 24 h, WB): 260 ± 53 nM
- inhibition of GLP enzymatic activity (GLP [2]): similarly inhibited
- inhibition of SET7/9 (SET7/9): moderately inhibited
